These results are taken from PubChem BioAssay AID651740 (Broad Institute, 2012).

Out of some 5,600 compounds screened, about 1,200 (21%) were called active. Inconclusive results (about 3%) are left out.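 The calls were made as follows: active = mean inhibition above about 95%, with at least 55% of replicates also reaching it (limit read from the data); inconclusive = meets just one of the two conditions; inactive = meets neither condition.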 The list is a sample of the results.

This experiment is described as follows: Trypanosoma cruzi growth blockers in host fibroblasts – NIH3T3 host cells, beta-gal parasites, cherry-pick, set 2, confirmation (AID 651740).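 Also: plate controls were neutral control median for no effect and positive control median for full effect.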 The settings on record: T. cruzi beta-gal in NIH3T3, GalScreen luminescence, 90 h; at 2.09 µM; active compounds read high. Summed up: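 assay system = beta-gal T. cruzi in mouse NIH/3T3 fibroblasts | amount = 5,000 fibroblasts/well | medium = 2% FBS DMEM with PSG | reagent = T. cruzi trypomastigotes, 5000 per well | compound dosing = single point, 100 nL in DMSO | incubation = ≥90 h infection with compound, 60 min read delay | technique = GalScreen lysis and luminescent beta-gal signal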
A word on the inhibition: it is the drop in the measured response relative to a control, in per cent. With `C[C@H]1CN([C@@H](C)CO)C(=O)Cc2cc(NC(=O)Cc3cn(C)c4ccccc34)ccc2O[C@@H]1CN(C)Cc1ccc(C(F)(F)F)cc1`, the inhibition is 43.7% (inactive).

Take `C[C@@H]1CN([C@H](C)CO)S(=O)(=O)c2ccc(C#C[C@@H](C)O)cc2O[C@@H]1CN(C)Cc1ccc(-c2ccccc2)cc1`: the inhibition was 96.9% (active).

Turning to `COc1ccc(NC(=O)N(C)C[C@H]2OCCCC[C@H](C)Oc3ccc(NC(=O)Nc4ccc(C(F)(F)F)cc4)cc3C(=O)N([C@@H](C)CO)C[C@@H]2C)cc1`, the inhibition is 113% (active).

Regarding `CC(C)C#Cc1ccc([C@H]2[C@H](CO)N3CCCCN(C(=O)NC(C)C)C[C@@H]23)cc1`, the inhibition was -8.04% (inactive).

In the case of `C[C@@H]1CN([C@@H](C)CO)C(=O)c2cc(NC(=O)Nc3ccc(C(F)(F)F)cc3)ccc2O[C@@H](C)CCCCO[C@H]1CN(C)C(=O)c1ccccc1`, the inhibition is 69.7% (inactive).

On to `C[C@H]1CN([C@@H](C)CO)C(=O)c2cc(NC(=O)Nc3ccc4c(c3)OCO4)ccc2O[C@@H]1CN(C)Cc1ccc(Oc2ccccc2)cc1`, for which the inhibition is 66.6% (inactive).

With `C[C@@H]1CN([C@H](C)CO)C(=O)c2cc(NS(=O)(=O)c3ccc(Cl)cc3)ccc2O[C@@H](C)CCCCO[C@H]1CN(C)Cc1ccccc1`, the inhibition is 94.6% (inactive).

Take `C[C@H]1CN([C@@H](C)CO)S(=O)(=O)c2ccc(C3=CCCCC3)cc2O[C@@H]1CN(C)Cc1ccccc1`: the inhibition is 109% (active).

Take `COc1ccc(S(=O)(=O)N(C)C[C@H]2OCCCC[C@H](C)Oc3ccc(NS(=O)(=O)c4ccc(F)cc4)cc3C(=O)N([C@@H](C)CO)C[C@@H]2C)cc1`: the inhibition was 54% (inactive).

On to `C[C@@H]1CN([C@@H](C)CO)C(=O)c2cc(NC(=O)Nc3cccc4ccccc34)ccc2O[C@H]1CN(C)Cc1ccc(Oc2ccccc2)cc1`, for which the inhibition is 106% (active).

For `C[C@@H]1CCCCO[C@H](CN(C)C(=O)NC2CCCCC2)[C@H](C)CN([C@H](C)CO)C(=O)c2cc(NS(=O)(=O)c3ccc(Cl)cc3)ccc2O1`, the inhibition was 50.5% (inactive).

As for `COc1ccc(-c2ccc3c(c2)[C@@H]2[C@@H](CCN2C(=O)Cc2ccccn2)[C@H](CO)N3C)cc1`, the inhibition was 84.9% (inactive).

Take `COc1ccc(NC(=O)N(C)C[C@@H]2Oc3c(NC(=O)NC4CCCCC4)cccc3C(=O)N([C@@H](C)CO)C[C@@H]2C)cc1`: the inhibition was 23.4% (inactive).

Take `Cc1noc(C)c1S(=O)(=O)Nc1ccc2c(c1)C(=O)N([C@@H](C)CO)C[C@@H](C)[C@H](CN(C)S(=O)(=O)c1ccc(Cl)cc1)OCCCC[C@H](C)O2`: the inhibition is 62.5% (inactive).

On to `CN1C(=O)c2cc(NC(=O)c3cnccn3)ccc2OC[C@@H]2O[C@@H](CC(=O)N[C@H]3CCN(Cc4ccccc4)C3)CC[C@H]21`, for which the inhibition is 32.2% (inactive).

As for `C[C@@H]1CN([C@@H](C)CO)S(=O)(=O)c2ccc(/C=C/c3ccccc3)cc2O[C@H]1CN(C)Cc1ccccc1`, the inhibition is 106% (active).

Turning to `N#C[C@@H]1[C@@H](c2ccc(C#Cc3cccc(F)c3)cc2)[C@@H](CO)N1C(=O)C1CCC1`, the inhibition was 62.2% (inactive).

As to `C[C@@H]1CN([C@@H](C)CO)S(=O)(=O)c2ccc(C#CCC3CCCC3)cc2O[C@H]1CN(C)C(=O)CC1CC1`, the inhibition is 64.9% (inactive).

For the compound `Cc1ccc(-c2ccc3c(c2)O[C@H](CN(C)C)[C@@H](C)CN([C@H](C)CO)S3(=O)=O)cc1`, the inhibition is 41.9% (inactive).

`Cc1cccc(-c2ccc([C@@H]3[C@@H](CO)N4CCCCN(S(=O)(=O)c5cccs5)C[C@H]34)cc2)c1`: the inhibition was 94.4% (inactive).

On to `CC(=O)N(C)C[C@H]1Oc2cc(C#CCN(C)C)ccc2S(=O)(=O)N([C@@H](C)CO)C[C@@H]1C`, for which the inhibition was 91.3% (inactive).

On to `CC(C)NC(=O)N(C)C[C@H]1OCc2cn(nn2)CCCC(=O)N([C@@H](C)CO)C[C@H]1C`, for which the inhibition is -10.9% (inactive).

With `O=C(C1CCC1)N1CCCCN2[C@H](CO)[C@H](c3ccc(-c4ccncc4)cc3)[C@@H]2C1`, the inhibition was 24.4% (inactive).

For the compound `C[C@@H]1CN([C@H](C)CO)C(=O)c2cc(NS(C)(=O)=O)ccc2O[C@@H](C)CCCCO[C@H]1CN(C)S(=O)(=O)c1cn(C)cn1`, the inhibition is -5.24% (inactive).

On to `C[C@@H]1CN([C@H](C)CO)S(=O)(=O)c2ccc(-c3cccc(F)c3)cc2O[C@H]1CN(C)S(=O)(=O)c1ccc(F)cc1`, for which the inhibition was 74.9% (inactive).

Turning to `CCCNC(=O)N(C)C[C@@H]1Oc2ncc(C#Cc3ccccc3F)cc2C(=O)N([C@@H](C)CO)C[C@H]1C`, the inhibition was 94.5% (inactive).

On to `C[C@@H]1CN([C@@H](C)CO)C(=O)c2cc(NC(=O)Nc3cccc4ccccc34)ccc2O[C@H]1CN(C)Cc1ccc(Cl)c(Cl)c1`, for which the inhibition is 102% (active).

Regarding `Cc1ccc(S(=O)(=O)Nc2ccc3c(c2)C(=O)N([C@H](C)CO)C[C@H](C)[C@H](CN(C)Cc2ccc(Cl)c(Cl)c2)O3)cc1`, the inhibition was 74% (inactive).

Regarding `C[C@@H]1CN([C@@H](C)CO)C(=O)c2cc(NC(=O)C3CCCCC3)ccc2O[C@@H](C)CCCCO[C@H]1CN(C)Cc1ccncc1`, the inhibition was 78% (inactive).

Consider `CN(C)C(=O)c1ccc(-c2ccc3c(c2)[C@H]2[C@H](CCN2C(=O)c2ccc4c(c2)OCO4)[C@H](CO)N3)cc1`, for which the inhibition is 72.2% (inactive).

Regarding `C[C@@H]1CN([C@@H](C)CO)C(=O)Cc2cc(NC(=O)C3CCCCC3)ccc2O[C@@H]1CN(C)Cc1ccc(C(=O)Nc2ccccc2N)cc1`, the inhibition is 83.7% (inactive).

For `C[C@H](CO)N1C[C@H](C)[C@H](CN(C)C(=O)Nc2ccc(C(F)(F)F)cc2)OCCCC[C@H](C)Oc2ccc(NC(=O)C3CCCCC3)cc2C1=O`, the inhibition was 109% (active).

`Cc1cccc(-c2ccc([C@H]3[C@@H](CO)N4CCCCN(Cc5cncnc5)C[C@H]34)cc2)c1`: the inhibition was 48.1% (inactive).

In the case of `OC[C@@H]1Nc2ccc(-c3cccc(F)c3)cc2[C@H]2[C@@H]1CCN2Cc1ccncc1`, the inhibition is 55.6% (inactive).

`O=C(c1cccnc1)N1CCCCN2[C@@H](CO)[C@H](c3ccc(C#Cc4ccccc4)cc3)[C@@H]2C1`: the inhibition is 41.7% (inactive).

As for `CO[C@H](CN(C)S(=O)(=O)c1ccc(Cl)cc1)[C@@H](C)CN(Cc1ccccc1Cl)[C@H](C)CO`, the inhibition was 48.7% (inactive).

`C[C@@H]1CN([C@H](C)CO)C(=O)c2cc(C#Cc3ccccn3)cnc2O[C@H]1CN(C)Cc1ccccc1`: the inhibition was 76.7% (inactive).

With `C[C@@H]1CN([C@@H](C)CO)C(=O)CCCn2cc(nn2)CO[C@@H]1CN(C)S(=O)(=O)c1ccccc1F`, the inhibition is 34.3% (inactive).

Consider `C[C@H](CO)N1C[C@H](C)[C@H](CN(C)C(=O)Nc2ccc3c(c2)OCO3)Oc2ncc(C#Cc3cccc(F)c3)cc2C1=O`, for which the inhibition is 36.1% (inactive).

Regarding `CC(C)CC#Cc1ccc2c(c1)O[C@H](CN(C)Cc1cccnc1)[C@H](C)CN([C@@H](C)CO)S2(=O)=O`, the inhibition was 81.2% (inactive).

For the compound `C[C@H]1CN([C@@H](C)CO)S(=O)(=O)c2ccc(C#CC3CCCC3)cc2O[C@H]1CN(C)C(=O)Cc1ccncc1`, the inhibition is 79.4% (inactive).

`C[C@H]1CN([C@@H](C)CO)C(=O)c2cccc(NS(=O)(=O)c3cn(C)cn3)c2O[C@@H]1CN(C)CC1CCCCC1`: the inhibition is 29.6% (inactive).

For the compound `CCS(=O)(=O)N1CCCCN2[C@@H](CO)[C@@H](c3ccc(-c4ccccc4)cc3)[C@@H]2C1`, the inhibition was 27.5% (inactive).

Turning to `O=S(=O)(c1ccccc1)N1CC[C@@H]2[C@@H](CO)Nc3ccc(C#Cc4cccc(F)c4)cc3[C@@H]21`, the inhibition was 101% (active).

In the case of `CC(C)CC#Cc1ccc2c(c1)O[C@H](CN(C)C(=O)C1CC1)[C@@H](C)CN([C@@H](C)CO)S2(=O)=O`, the inhibition is 58.8% (inactive).

As to `O=C(C1CC1)N1CCCCN2[C@H](CO)[C@H](c3ccc(-c4cccc(F)c4)cc3)[C@H]2C1`, the inhibition is 67% (inactive).

For the compound `COc1ccc(NC(=O)Nc2ccc3c(c2)C(=O)N([C@H](C)CO)C[C@H](C)[C@H](CN(C)S(=O)(=O)c2ccc(Cl)cc2)OCCCC[C@H](C)O3)cc1`, the inhibition was 107% (active).

Regarding `C[C@@H]1CN([C@H](C)CO)C(=O)Cc2cc(NC(=O)Cc3ccccc3)ccc2O[C@H]1CN(C)Cc1ccc(Oc2ccccc2)cc1`, the inhibition is 20.7% (inactive).

With `C[C@@H]1CCCCO[C@H](CN(C)C(=O)Nc2ccc(C(F)(F)F)cc2)[C@H](C)CN([C@H](C)CO)C(=O)c2cc(NC(=O)Nc3ccc(C(F)(F)F)cc3)ccc2O1`, the inhibition is 115% (active).

Take `OC[C@@H]1[C@H](c2ccc(C#Cc3ccccc3)cc2)[C@@H]2CN(Cc3cncnc3)CCCCN12`: the inhibition is 90.4% (inactive).

Turning to `C[C@@H]1CCCCO[C@H](CN(C)S(=O)(=O)c2ccc(F)cc2)[C@H](C)CN([C@@H](C)CO)C(=O)c2cc(NS(=O)(=O)c3ccccc3)ccc2O1`, the inhibition is 47.8% (inactive).

For the compound `CNC[C@@H]1Oc2cc(C#CCC3CCCC3)ccc2S(=O)(=O)N([C@H](C)CO)C[C@H]1C`, the inhibition was 31.6% (inactive).

In the case of `C[C@@H]1CN([C@@H](C)CO)S(=O)(=O)c2ccc(C#Cc3ccc(F)cc3)cc2O[C@H]1CN(C)S(C)(=O)=O`, the inhibition is 27.8% (inactive).

Consider `O=S(=O)(Cc1ccccc1)N1CCCCN2[C@@H](CO)[C@H](c3ccc(-c4ccccc4)cc3)[C@@H]2C1`, for which the inhibition is 78.8% (inactive).

For the compound `C[C@@H]1CCCCO[C@H](CN(C)C(=O)CCC(F)(F)F)[C@H](C)CN([C@H](C)CO)C(=O)c2cc(NS(C)(=O)=O)ccc2O1`, the inhibition is 7.29% (inactive).

As for `COCC#Cc1ccc([C@@H]2[C@H](CO)N3CCCCN(C(=O)CN(C)C)C[C@@H]23)cc1`, the inhibition was 29.5% (inactive).

With `C[C@H](CO)N1C[C@H](C)[C@@H](CN(C)S(=O)(=O)c2cccc(F)c2)OCc2ccccc2-c2c(n(C)c3ccccc23)C1=O`, the inhibition was 91.4% (inactive).

For `O=C(C1CCC1)N1CCCCN2[C@H](CO)[C@H](c3ccc(-c4cccc(F)c4)cc3)[C@@H]2C1`, the inhibition is 62% (inactive).

Regarding `C[C@@H]1CN([C@H](C)CO)C(=O)c2cccc(NC(=O)c3cnccn3)c2O[C@@H]1CN(C)Cc1ccc(C(=O)Nc2ccccc2N)cc1`, the inhibition is 82.4% (inactive).
